Source: PubChem (several laboratories)
Cl transport mod: modulates chloride dependent transport by human KCC2 | Q9H2X9 | KCC2 cells, thallium flux FluoZin-2 fluorescence | B-score of Tl+ flux slope (higher = more flux/activation; lower = inhibition) at 10 µM | actives 2.2% (n = 190,000);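 active means thallium flux slope and its plate-corrected score both differing from the plate sample mean at a set confidence after two filtering rounds, in either direction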;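 further: slope of fluorescence scaled to starting intensity during 10 to 20 s after thallium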
KCNQ1 pot: potentiates or activates the human KCNQ1 potassium channel; CHO-K1 KCNQ1, thallium flux FluxOR fluorescence; active compounds read high; P51787; actives 0.35% (n = 310,000); B-score at 10 µM; AID 2648;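 active means fluorescence ratio B-score, a plate-corrected score, at least three library SD, with initial intensity B-score within 5 SD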
Target sequence (P51787 whole entry, looked up): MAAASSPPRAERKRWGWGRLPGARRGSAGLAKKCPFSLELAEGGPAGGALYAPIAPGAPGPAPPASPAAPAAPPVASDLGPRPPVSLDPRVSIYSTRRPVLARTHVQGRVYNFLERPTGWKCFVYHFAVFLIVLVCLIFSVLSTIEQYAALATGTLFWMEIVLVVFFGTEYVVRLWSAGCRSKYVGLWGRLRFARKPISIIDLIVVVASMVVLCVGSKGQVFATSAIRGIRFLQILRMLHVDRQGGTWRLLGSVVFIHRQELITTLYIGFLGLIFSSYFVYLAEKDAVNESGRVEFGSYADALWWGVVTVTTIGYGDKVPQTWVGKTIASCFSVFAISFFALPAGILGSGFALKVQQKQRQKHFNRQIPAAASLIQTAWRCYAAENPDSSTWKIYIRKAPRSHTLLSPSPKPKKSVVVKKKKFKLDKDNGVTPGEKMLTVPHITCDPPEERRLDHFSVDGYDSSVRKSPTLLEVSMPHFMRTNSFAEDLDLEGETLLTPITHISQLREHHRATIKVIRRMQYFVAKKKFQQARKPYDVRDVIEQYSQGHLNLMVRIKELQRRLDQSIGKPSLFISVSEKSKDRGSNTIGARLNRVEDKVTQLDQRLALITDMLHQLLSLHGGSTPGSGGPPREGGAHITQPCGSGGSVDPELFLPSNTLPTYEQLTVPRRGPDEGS
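System: CHO-K1 cells stably expressing KCNQ1 / Medium: assay buffer for compound exposure, DMSO matched across wells / Reagent: thallium- and potassium-containing depolarizing buffer / Compound: one concentration, matched DMSO / Incubation: 20 min compound pretreatment at room temperature / Measured by: kinetic FluxOR fluorescence, 10 s baseline plus 110 s post-stimulus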
hERG rescue: hERG (human) protection from proarrhythmic block | actives 0.51% (n = 310,000) | activation (rescue from dofetilide block), less the hit threshold, % at 10 µM | CHO-hERG, FluxOR thallium flux, dofetilide IC70 present | Q12809 | AID 1511;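 active means activation above the mean of controls blocked by dofetilide plus 5 SD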;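 further: thallium influx through hERG after potassium depolarization seen as dye fluorescence rise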
KCNK3 inh: human KCNK3 channel inhibition, primary screen; CHO-KCNK3 thallium flux, FluxOR fluorescence; active compounds read low; B-score at 10 µM; O14649; actives 0.84% (n = 340,000); AID 602410;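 active means B-score under library mean minus 4 SD, starting fluorescence ratio at most library mean plus 5 SD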;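 further: more negative B-score means stronger inhibition of thallium flux through KCNK3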
KCNK9 block: human KCNK9 channel inhibition | Q9NPC2 | HEK293 KCNK9, FluxOR thallium flux fluorescence; active compounds read low | B-score at 10 µM | actives 1.2% (n = 310,000) | AID 488922;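 active means ratio B-score over 3 SD below the library mean, with starting fluorescence within 5 SD of its mean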;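 further: negative B-score means less thallium flux so channel inhibition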
KCNQ1 block: human KCNQ1 channel inhibition; P51787; actives 1.3% (n = 310,000); B-score at 10 µM; AID 2642; CHO-K1 KCNQ1, FluxOR thallium flux fluorescence; active compounds read high;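 active means compounds whose thallium flux B-score, printed positive for inhibition, exceeds three library SD while starting fluorescence stays within three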;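 further: channel opened by potassium depolarization with thallium stimulus after 20 min compound exposure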
* = called active by the depositor; i = inactive; x = no result given. Only some compounds are listed: those with a hit (about 4.1% of all), similar ones and a draw of the others.

SMILES	Cl transport mod	KCNQ1 pot	hERG rescue	KCNK3 inh	KCNK9 block	KCNQ1 block
CC(NC(=S)Nc1ccc([N+](=O)[O-])cc1)c1ccncc1 (centres undefined)	-0.31	i	0	i	i	7*
COC(=O)c1ccccc1S(=O)(=O)N1CCn2cccc2C1C (centres undefined)	-2.9	i	35*	i	i	i
CSc1nc2c(c(=O)[nH]1)C(c1ccc(F)cc1)CC(=O)N2 (centres undefined)	-0.31	i	12*	i	i	i
Cn1c(CNC(=O)c2ccccc2F)nnc1SCc1nc2ccccc2c(=O)[nH]1	-0.38	i	6.8*	x	i	i
CCOc1ccccc1NC(=O)c1cccc(S(=O)(=O)N(Cc2ccccc2)c2ccccc2OC)c1	0.39	i	-8	i	-6.9*	i
CCOC(=O)C1=C(CSc2nc(-c3ccncc3)ccc2C#N)OC(N)=C(C#N)C1c1ccc(OC)cc1 (centres undefined)	-2.5	i	-12	i	-7.9*	i
Cc1cccc(NC(=O)CN2C(=O)S/C(=C\c3ccc(-c4cccc(C(=O)O)c4C)o3)C2=O)c1	-0.49	i	21*	i	i	i
CC1Cc2ccccc2N1C(=O)C1CC(=O)N(c2ccccc2)C1 (centres undefined)	x	i	-6	i	i	i
Cc1csc(NC(=O)C2C3C=CC(C3)C2C(=O)O)n1 (centres undefined)	1.2	i	5.4*	i	i	i
O=C(Nc1cc(C(F)(F)F)ccc1Cl)C(Sc1ccccn1)c1ccccc1 (centres undefined)	x	i	3	i	-8.1*	i
O=C(CN1C(=O)COc2ccccc21)NNC(=O)Nc1ccccc1F	x	i	13*	i	i	i
CCOC(=O)Cc1csc(NC(=S)NC(=O)c2ccc(C)cc2)n1	55*	i	-5	i	i	i
COc1ccccc1NS(=O)(=O)c1ccc(C(=O)NCCCN2CCOCC2)cc1	x	x	x	i	x	x
CN(Cc1ccc(F)cc1)Cc1nc(-c2ccccc2)no1	x	i	-2	i	i	i
Cn1cccc1/C=C(/C#N)C(N)=S	-0.015	i	-5	i	i	i
O=c1c2cccnc2[nH]c(=S)n1CCCN1CCN(c2ccc(F)cc2)CC1	6*	i	-8	i	i	i
Cc1cc(C)n2nc(SCC(=O)NC(=O)c3ccccc3Cl)nc2n1	x	x	x	i	x	x
O=C(Nc1ccccc1C(=O)N/N=C/c1ccco1)c1ccccc1	7.8*	i	-11	i	i	i
CN1C(=O)/C(=C\c2ccccc2OCc2ccccc2)SC1=S	x	i	0	i	i	i
O=C(c1ccco1)N1CCN(C(=O)c2ccc(COc3ccc4c(c3)CCC4)o2)CC1	-0.85	i	-1	i	-8*	i
O=C(CC(c1ccccc1)C1CCCCC1=O)c1ccccc1 (centres undefined)	x	x	x	i	x	x
Cn1c(SCC(=O)N2CCOCC2)nc2cccnc21	1.1	i	4.8*	i	i	i
Cc1ccccc1C(=O)NC1CCN(Cc2ccccc2)CC1	0.79	i	-10	i	i	i
O=C(/C=C/c1ccc(Cl)cc1)NC(=S)NN1CCCCC1c1cccnc1 (centres undefined)	6.2*	i	-7	x	i	i
S=C(Nc1ccc(Nc2ccccc2)cc1)Nc1ccccn1	0.72	i	-7	i	-7.1*	i
SMILES	Cl transport mod	KCNQ1 pot	hERG rescue	KCNK3 inh	KCNK9 block	KCNQ1 block
Cc1ccc(-n2cccc2/C=C2/C(=N)N3C(=NC2=O)SN=C3S(C)(=O)=O)cc1	-3.7	i	-22	i	i	10*
NC(N)=N/N=C(\N=Nc1ccccc1)c1ccc(Cl)cc1	x	x	x	i	x	x
CC(C)(C)C1=CC=C(C(C)(C)C)C(=O)C1=O	x	i	-20	x	i	10*
COc1cc(NC(=O)COc2cccc3c2OC(C)(C)C3)cc(OC)c1OC	x	x	x	i	x	x
COc1cccc(-c2nc(CS(=O)(=O)CC(=O)NCCc3ccccc3)c(C)o2)c1	x	i	-10	i	i	i
COc1ccc(NC(=O)CCOc2ccccc2F)cc1S(=O)(=O)N1CCCCC1	x	x	x	i	x	x
COc1cccc(C2c3cc4c(cc3OC(NNC(N)=O)C2C)OCO4)c1O (centres undefined)	x	x	x	i	x	x
COc1cc(C(=O)NC(=S)N(CCc2ccccc2)CCc2ccccc2)cc(OC)c1OC	73*	29*	-3	i	i	i
CCCCOc1ccc(C2C3CN(C(=O)OCC)CC=C3C(C#N)=C(N)C2(C#N)C#N)cc1OC (centres undefined)	0.79	i	-12	i	i	i
COc1ccc(NC(=O)Cc2nnc(SCC(=O)NC3CCCCC3)n2C)cc1	x	i	-1	i	i	i
CN(CCCN1CCOCC1)C(=O)c1cc(COc2c(F)cccc2F)on1	x	i	-6	i	i	i
CCn1c(SCC(=O)Nc2ccc3c(c2)OCO3)nc2c(c1=O)SC(C)C2 (centres undefined)	-1.4	i	-15	i	i	i
O=C(Nc1cccc([N+](=O)[O-])c1)Nc1cccs1	-1.4	i	-32	i	i	8*
O=c1cc2c(nn1Cc1c(Cl)cccc1Cl)-c1ccccc1CC2	1.2	9*	-5	i	i	i
Cc1ccc(C(=O)NC(=S)Nc2ccc3c(c2)OCCO3)c(C)c1	13*	i	-7	i	i	i
O=[N+]([O-])c1ccc(CNc2cccc(Cl)c2)s1	x	i	-7	i	i	6*
Cc1ccc(-c2nc(=S)c3c(n2Cc2ccco2)CCCC3)cc1	25*	x	x	i	x	x
Cc1cc(/C=C2\SC(=S)N(C)C2=O)c(C)n1-c1cccc(O)c1	-0.2	i	-10	i	-6.8*	i
Cc1cc(Br)cc(Br)c1OCC(=O)NNC(=O)Nc1ccccc1	x	i	-9	i	i	i
Cc1ccccc1-n1c(SC(C)C(=O)NCC2CCCO2)nnc1-c1ccncc1 (centres undefined)	x	x	x	i	x	x
CCC/C=N/NC(=O)c1[nH]c2c([N+](=O)[O-])cccc2c1C	0.7	16*	-6	i	i	i
O=C(CSCc1ccco1)Nc1cc(C(F)(F)F)ccc1N1CCOCC1	-0.26	i	-6	i	-6.7*	i
O=C(Cn1cnc2scc(-c3ccc(F)cc3)c2c1=O)N1CCOCC1	0.097	i	-2	i	i	i
O=C(COC(=O)CC1SC(N2CCCC2)=NC1=O)Nc1ccc(Br)cc1 (centres undefined)	x	x	x	i	x	x
